The target of series [1] is Genome polyprotein (dengue virus type 2, UniProt P29990). Description: Inhibition Dengue serotype-2 NS3B/NS3 protease using 7-amino-4-methylcoumarin as substrate by fluorescence assay.
Series [2] concerns the target Nonstructural protein 3 (Zika virus, UniProt A0A024AXB9). Description: Inhibition Zika virus NS2B (47 to 95 residues)/NS3 (1 to 170 residues) protease expressed in Escherichia coli BL21 using 7-amino-4-methylcoumarin as substrate by fluorescence assay. The procedure, abridged: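 Single-chain NS2B(47–95)–Gly4-Ser-Gly4–NS3(1–170) enzyme at 1 nM in 20 mM HEPES pH 7.3 with 0.05% Triton X-100. Compound (1 nM–10 µM, triplicate) is preincubated 10 min before adding Bz-Nle-Lys-Lys-Arg-AMC at 20 µM. Fluorescence (Ex 360/Em 460 nm) is read every 30 s. IC50 comes from dose-response fitting of initial velocities, 3 independent experiments with SD.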

For series [3], the target named is Genome polyprotein (West Nile virus, UniProt P06935). Description: Inhibition West Nile virus NS3B/NS3 protease using 7-amino-4-methylcoumarin as substrate by fluorescence assay.
Sequence of Genome polyprotein (West Nile virus, UniProt P06935) (P06935 1371-1501 limits assumed): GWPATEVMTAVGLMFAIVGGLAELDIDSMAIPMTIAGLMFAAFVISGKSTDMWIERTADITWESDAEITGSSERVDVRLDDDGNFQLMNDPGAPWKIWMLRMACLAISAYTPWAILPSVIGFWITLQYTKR
Sequence of Genome polyprotein (West Nile virus, UniProt P06935) (P06935 1502-2120 limits assumed): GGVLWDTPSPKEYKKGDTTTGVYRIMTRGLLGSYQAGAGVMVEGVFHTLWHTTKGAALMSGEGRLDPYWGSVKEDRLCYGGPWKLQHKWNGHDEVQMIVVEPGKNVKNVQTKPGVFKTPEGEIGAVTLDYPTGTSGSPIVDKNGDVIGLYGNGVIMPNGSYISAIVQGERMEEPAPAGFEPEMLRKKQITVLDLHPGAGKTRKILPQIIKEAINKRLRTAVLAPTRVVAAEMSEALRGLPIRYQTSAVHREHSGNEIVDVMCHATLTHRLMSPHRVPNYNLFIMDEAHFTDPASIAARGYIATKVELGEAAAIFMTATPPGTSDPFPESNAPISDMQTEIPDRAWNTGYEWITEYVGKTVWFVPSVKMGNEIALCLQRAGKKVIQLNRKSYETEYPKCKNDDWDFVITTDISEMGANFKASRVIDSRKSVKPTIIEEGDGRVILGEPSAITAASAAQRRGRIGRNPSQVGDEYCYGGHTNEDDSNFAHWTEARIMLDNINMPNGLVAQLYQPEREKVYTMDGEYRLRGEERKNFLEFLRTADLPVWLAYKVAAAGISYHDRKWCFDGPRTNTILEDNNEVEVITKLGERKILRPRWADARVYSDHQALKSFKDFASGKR
The test system of series [4] is Zika virus. Description: Antiviral activity against Zika virus infected in human U87 cells assessed as reduction in infectious virus in supernatant by measuring infection of Vero cells preincubated with viral infected […] cells for 48 hrs and measured following infection of supernatants with Vero cells for 7 days by microscopy. It counts as functional. To be noted: U-87 MG. The procedure, abridged: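 U87 cells (2×10^4/well, DMEM with 2% FBS monolayer) infected with ZIKV FLR strain (passage-3 stock) at MOI 0.01 for 1 h, then washed. Compound added in triplicate for 48 h at 37 °C. Supernatant half-log dilutions are titrated on Vero cells in quadruplicate for 7 days, with CPE read by microscopy plus MTT. EC68 is the half-log TCID50 reduction versus control; ≥2 independent experiments.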

In series [5] the test system is U-87 MG. Description: Cytotoxicity against human U87 cells assessed as inhibition of proliferation at 10 uM by MTT assay. It counts as cell-based. To be noted: u-87mg atcc.
The test system of series [6] is Vero. Description: Cytotoxicity against African green monkey Vero cells assessed as inhibition of proliferation at 10 uM by MTT assay. It counts as cell-based. To be noted: chlorocebus sabaeus.
For series [7], the system named is Zika virus. Description: Antiviral activity against Zika Serotype 2 infected mouse model assessed as inhibition of viral load in plasma at 30 mg/kg treated for 3 days. It counts as functional. To be noted: 72 h, time 3 day.
For series [8], the system named is Zika virus. Description: Antiviral activity against Zika Serotype 2 infected mouse model assessed as inhibition of viral load in brain at 30 mg/kg treated for 3 days. Type of series: functional. As to conditions: 72 h, time 3 day.
The test system of series [9] is Zika virus. Description: Antiviral activity against Zika virus infected in human U87 cells assessed as inhibition of viral replication at 10 uM. It counts as functional, organism-based.

Active and inactive are the calls of the source. The calls are words filed in the database; no cut-off is given here.

Sequence of Genome polyprotein (dengue virus type 2, UniProt P29990) (P29990 1346-1475 limits assumed): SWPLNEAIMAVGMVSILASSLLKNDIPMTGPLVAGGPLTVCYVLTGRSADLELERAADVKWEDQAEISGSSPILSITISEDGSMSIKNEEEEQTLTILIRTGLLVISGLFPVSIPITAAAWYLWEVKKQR
Sequence of Genome polyprotein (dengue virus type 2, UniProt P29990) (P29990 1476-2093 limits assumed): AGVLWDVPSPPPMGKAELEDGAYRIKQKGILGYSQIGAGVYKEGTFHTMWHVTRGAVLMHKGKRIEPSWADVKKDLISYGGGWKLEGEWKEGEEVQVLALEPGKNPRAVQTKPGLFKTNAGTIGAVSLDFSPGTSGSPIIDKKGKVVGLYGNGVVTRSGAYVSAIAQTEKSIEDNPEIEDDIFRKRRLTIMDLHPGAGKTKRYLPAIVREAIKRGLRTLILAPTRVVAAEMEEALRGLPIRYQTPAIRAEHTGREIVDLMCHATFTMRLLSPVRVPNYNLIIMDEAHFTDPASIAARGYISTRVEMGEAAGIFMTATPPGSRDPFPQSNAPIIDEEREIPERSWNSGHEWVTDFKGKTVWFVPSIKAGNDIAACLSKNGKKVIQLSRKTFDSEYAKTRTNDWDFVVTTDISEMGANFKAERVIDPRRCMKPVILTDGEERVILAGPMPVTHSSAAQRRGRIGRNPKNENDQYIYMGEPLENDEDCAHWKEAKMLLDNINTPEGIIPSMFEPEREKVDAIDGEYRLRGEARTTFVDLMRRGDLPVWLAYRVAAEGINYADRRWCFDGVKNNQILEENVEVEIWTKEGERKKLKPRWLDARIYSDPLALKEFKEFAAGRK
Sequence of Nonstructural protein 3 (A0A024AXB9 whole entry, the tested form may be a part): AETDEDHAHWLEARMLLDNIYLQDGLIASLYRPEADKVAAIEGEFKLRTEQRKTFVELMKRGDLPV

One may read the IC50 as the point on the concentration scale where inhibition reaches its midpoint. For the compound `CC(C)(C)C(=O)OCc1ccc(-c2ncc(OCC3CCNCC3)nc2-c2ccc(COC(=O)C(C)(C)C)cc2)cc1`, the IC50 in series [1] was 13.4 µM; in series [2] it was 9.8 µM; in series [3] it was 20 µM.

For the compound `NCc1ccc(-c2ncc(OCC3CCNCC3)nc2-c2ccc(C3CCOCC3)cc2)cc1`, the IC50 turned out to be 2.4 µM in [1], 0.13 µM in series [2] and 0.82 µM in [3]. Further, in [4], the EC68 was found to be 0.6 µM. For the same compound, the Activity result in series [5] and in [6] was “Non-Toxic” throughout.

Take `NCc1ccc(-c2ccc(NCC3CCNCC3)nc2-c2ccc(-c3ccoc3)cc2)cc1`: the IC50 in series [1] was determined as 0.86 µM; in series [2], 0.79 µM; in [3] it was 1.3 µM. Further, the EC68 in series [4] was 1.2 µM.

Consider `CC(C)(C)c1ccc(-c2ncc(OCC3CCNCC3)nc2-c2ccc(C(C)(C)C)cc2)cc1`, for which the IC50 in series [1] amounted to 8.4 µM; in series [2] it was 3.1 µM; in series [3], 9.5 µM. Besides, in [4], the EC68 was 5 µM.

For the compound `NCc1ccc(-c2ncc(OCC3CCNCC3)nc2-c2ccc(-c3ccncc3)cc2)cc1`, the figures for the IC50 in series [1], in series [2] and in series [3] were more than 50 µM, 26.5 µM and more than 50 µM, respectively.

On to `NCc1ccc(-c2ncc(OCC3CCNCC3)nc2-c2ccc(-c3cn[nH]c3)cc2)cc1`, for which the figures for the IC50 in series [1] and in [2] were 0.21 µM and 0.76 µM, respectively. Besides, the EC68 in series [4] came to 2.5 µM.

For `NCc1ccc(-c2nc(OCC3CCNCC3)cnc2-c2ccc(-c3ccoc3)cc2)cc1`, the IC50 in series [2] was determined as 0.68 µM. The EC68 in series [4] was 1.2 µM.

`NCc1ccc(-c2ncc(OCC3CCNCC3)nc2-c2ccc(Oc3ccccc3)cc2)cc1`: the IC50 is more than 50 µM in [1], 32.6 µM in series [2] and more than 50 µM in [3].

In the case of `NCc1ccc(-c2ncc(OCC3CCNCC3)nc2-c2ccc(C3CCOCC3)nc2)cc1`, in series [2], the IC50 amounted to 1 µM. In addition, the EC68 in series [4] turned out to be 3 µM. The Activity result in [5] and in series [6] was “Non-Toxic” each time.

On to `Brc1ccc(-c2ncc(OCC3CCNCC3)nc2-c2ccc(Br)cc2)cc1`, for which the results for the half-inhibitory concentration (IC50) in series [1], in [2] and in series [3] were 35 µM, 21.7 µM and more than 50 µM, respectively. Moreover, the EC68 in series [4] is more than 10 µM.

With `NC(=O)c1ccc(-c2ncc(OCC3CCNCC3)nc2-c2ccc(-c3ccoc3)cc2)cc1`, the IC50 turned out to be 0.98 µM in series [1], 1.1 µM in series [2] and 1.34 µM in series [3]. In addition, the EC68 in series [4] came to 2.5 µM.

Regarding `CNCc1ccc(-c2ncc(OCC3CCNCC3)nc2-c2ccc(-c3ccoc3)cc2)cc1`, the results for the IC50 in [1] and in series [3] were 0.73 µM and 0.87 µM, respectively. Besides, the EC68 in series [4] came out at 1.2 µM.

Turning to `ONCc1ccc(-c2ncc(OCCC3CCNCC3)nc2-c2ccc(CNO)cc2)cc1`, the IC50 worked out at 3.8 µM in series [1], 1.6 µM in series [2] and 3.2 µM in series [3].

One may read the inhibition in vivo as the relative decrease from the control value, in per cent. As for `NCc1ccc(-c2ncc(OCC3CCNCC3)nc2-c2ccc(-c3ccoc3)cc2)cc1`, the IC50 in [1] was 0.59 µM; in series [3] it was 0.78 µM. The EC68 in series [4] turned out to be 0.3 µM. Moreover, the results for the inhibition in vivo at 30 mg/kg in series [7] and in [8] were 96% and 98%, respectively.

`Ic1ccc(-c2ncc(OCCC3CCNCC3)nc2-c2ccc(I)cc2)cc1`: the IC50 came to 10.2 µM in [1], 4.7 µM in series [2] and 1.8 µM in series [3].

In [2], `CC(Oc1cnc(-c2ccc(CN)cc2)c(-c2ccc(-c3ccoc3)cc2)n1)C1CCNCC1` (racemic) showed an IC50 of 0.24 µM. Moreover, in series [4], the EC68 came out at 1.2 µM.

For `NCc1ccc(-c2ncc(NCC3CCNCC3)nc2-c2ccc(-c3ccoc3)cc2)cc1`, the IC50 amounted to 0.29 µM in series [1], 0.4 µM in [2] and 0.51 µM in series [3]. The EC68 in series [4] worked out at 1.2 µM.

Turning to `NCc1ccc(-c2ncc(OCC3CCNCC3)nc2-c2ccc(O)cc2)cc1`, the EC68 in series [4] is more than 10 µM. In addition, in series [9], the inhibition entry was “inactive”.

Turning to `NCc1ccc(-c2ncc(OCC3CCNCC3)nc2-c2ccc3[nH]ccc3c2)cc1`, the IC50 amounted to 0.64 µM in series [1] and 0.93 µM in [3]. Besides, the EC68 in [4] is 2.5 µM.

The values are drawn from ChEMBL document CHEMBL4811233, “Synthesis, Structure-Activity Relationships, and Antiviral Activity of Allosteric Inhibitors of Flavivirus NS2B-NS3 Protease” (J Med Chem, 2021).
